# Measured values from different studies.
# Each line is one published result; the experiments were not run side by side.
# Target: RAC-gamma serine/threonine-protein kinase (AKT3, Homo sapiens, UniProt Q9Y243)
SMILES,assay,conditions,remaining binding
CCC(=O)N[C@H]1CC[C@@H](C(=O)N(C)c2ccc(-c3nc4ccccc4o3)cc2)C1,"cell-free assay, competition with immobilised ligand",1 µM,100%
C=CC(=O)N1CCC(C(=O)NCC(=O)N2CCN(c3nc(-c4cnc(N)nc4C(F)F)nc(N4CCOCC4)n3)CC2)CC1,"binding, competition with immobilised ligand",1 µM,100%
C[C@@H](c1ccc(-n2cnc3c(N)ncnc32)cc1)N1CCc2nn(C)c(Cc3ccccc3)c2C1=O,"binding, competition with immobilised ligand",0.1 µM,62%
COc1ccc2c(c1)O[C@H](c1ccc(OC)c(OC)c1)C[C@@H]2NC(=O)C1(c2ccc3c(c2)OC(F)(F)O3)CC1,"cell-free assay, competition with immobilised ligand",1 µM,100%
Nc1ncc2c(n1)-c1c([nH]c3ccc(C#CC4CC4)cc13)CCCC2,"binding, competition with immobilised ligand",1 µM,69%
O=C(Nc1c[nH]nc1C(=O)NC1CCNCC1)c1cc(F)cc(F)c1,"binding, competition with immobilised ligand",1 µM,100%
C[C@@H]1CCN(c2nccc(-c3cnn4ncccc34)n2)C1,binding,1 µM,78%
COc1ncc2cc3ccccc3nc2c1C#N,"cell-free assay, competition with immobilised ligand",5 µM,100%
CN(C)c1ncc(F)c(-c2cnn3ncccc23)n1,binding,1 µM,100%
Cc1nc(C2CCN(C(=O)c3ccc(OC(F)(F)F)cc3N)CC2)c2ncc(N3CCN(C)CC3)cc2n1,"cell-free assay, competition with immobilised ligand",1 µM,95%
CNC(=O)[C@@H]1CC[C@@H](n2c(-c3ccc4cnccc4c3)nc3ccc(C(=O)NCc4cccc(C(N)=O)c4)cc32)C1,"binding, competition with immobilised ligand",1 µM,100%
O=C(NCCCN1CCOCC1)c1ccc(Nc2ncc(Cl)c(-c3ccc(Cl)s3)n2)cc1,"binding, competition with immobilised ligand",1 µM,100%
CCc1ccccc1C(=O)Nc1n[nH]c2c(C)c(F)c(C3C(C#N)=C(C)N(C)C(C)=C3C#N)cc12,"cell-free assay, competition with immobilised ligand",1 µM,100%
CN(CCCC(F)(F)F)c1nccc(-c2cnn3ncccc23)n1,binding,1 µM,83%
O=C1NC(c2ccccn2)Sc2ccccc21 (stereo not drawn),"cell-free assay, competition with immobilised ligand",1 µM,100%
c1cnn2ncc(-c3ccnc(N4CCC45COC5)n3)c2c1,binding,1 µM,86%
Cc1cnc(Nc2ccc(C(=O)N3CCC(N4CCCC4)CC3)cc2)nc1-c1cc2ccccc2s1,"binding, competition with immobilised ligand",1 µM,100%
N[C@H]1CCN(c2nccc(-c3cnn4ncccc34)n2)C1,binding,1 µM,100%
O=C(c1ccc(Nc2ncc(Cl)c(-c3ccc(Cl)s3)n2)cc1)N1CCC(N2CCCC2)CC1,"binding, competition with immobilised ligand",1 µM,100%
COc1ccnn2ncc(-c3ccnc(N(C)C)n3)c12,binding,1 µM,98%
C[C@@H]1CN(c2cc(-c3n[nH]c4ccc(OC5(C)CC5)cc34)ncn2)C[C@H](C)O1,"cell-free assay, competition with immobilised ligand",0.1 µM,86%
